Laboratory results taken from ChEMBL document CHEMBL2440017, “Discovery of a potent, selective, and orally bioavailable histamine H3 receptor antagonist SAR110068 for the treatment of sleep-wake disorders” (Bioorg Med Chem Lett, 2013).

Key:
[1] = Elimination half life in OF1 mouse brain at 2 mg/kg, iv; assay type: ADME, organism-based; design: dose 2 mg/kg, route intravenous; details: read-out: beta t1/2 (converted)
Outline: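 Male OF1 mice or male Sprague-Dawley rats, single 2 mg/kg i.v. dose. Mouse vehicle 50% 1-methyl-2-pyrrolidinone in saline at 1.0 mg/mL; rat vehicle saline at 0.5 mg/mL. Plasma and brain levels followed over time; AUC0-inf, t1/2 and clearance derived from exposure. Brain/plasma ratio uses i.v. AUC0-inf.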

[2] = Metabolic stability in rat microsomes; assay type: ADME, Microsome
Outline: (§1)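 Percentage biotransformation measured in vitro in liver microsomes of each species.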

Mus musculus [3] = assay: Autonomic toxicity in mouse at 10 to 30 mg/kg, po; assay type: organism-based; design: dose 10-30 mg/kg, route oral; details: in vivo
Outline: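 Acute oral behavioural safety evaluation in grouped mice at 0, 10 and 30 mg/kg p.o. Animals scored for behavioural, neurologic and autonomic signs.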

Mus musculus [4] = assay: Toxicity in mouse assessed as behavioral side effect at 30 mg/kg, po; assay type: organism-based; design: dose 30 mg/kg, route oral; details: in vivo
Outline: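 Group acute oral behavioral safety study in mice at 30 mg/kg p.o., scored for behavioral side effects.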

[5] = Oral bioavailability in Sprague-Dawley rat plasma at 10 mg/kg; assay type: ADME, organism-based
Outline: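 Male Sprague–Dawley rats received 2 mg/kg i.v. (0.5 mg/mL in saline) or 10 mg/kg p.o. (1.0 mg/mL in 0.5% MC/0.2% Tween80). Plasma and brain AUC0-inf were measured, and the B/P ratio was calculated from i.v. AUC0-inf.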

[6] = Metabolic stability in dog microsomes; assay type: ADME, Canis lupus familiaris, Microsome; outline: as §1
Plasma = assay: Metabolic stability in mouse plasma; assay type: ADME, cell-free
Outline: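 Compound stability measured in plasma of each species in vitro.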

For Cc1cc(N2CC[C@H](N3CCC[C@@H]3C)C2)ccc1NC(=O)C1CCOCC1, the half-life [1] was 49.8 min, the Stability [2] was “Stable” and the Activity (Mus musculus [3]) was “Non-toxic”. The Activity (Mus musculus [4]) was “Non-toxic”, the bioavailability [5] was 80% and the Stability [6] was “Stable”. The Stability (Plasma) was “Stable”.
